Data taken from ChEMBL document CHEMBL2390834, “Structure-activity relationships for ferriprotoporphyrin IX association and β-hematin inhibition by 4-aminoquinolines using experimental and ab initio methods” (Bioorg Med Chem, 2013).

What was measured:
Ferriprotoporphyrin IX = test: Binding affinity to ferriprotoporphyrin 9 at pH 7.5 by UV-vis spectrophotometric analysis in presence of 40% DMSO
Outline: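 Association constant (log K) with Fe(III)PPIX measured by spectrophotometric titration in 40% aqueous (v/v) DMSO, pH 7.5, using a previously described method without modification.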

[1] = Inhibition of beta-hematin formation after 60 mins by colorimetric assay relative to Fe(3)PP9; type: functional
Outline: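 4.5 M acetate drives β-hematin formation. Leftover Fe(III)PPIX is then reacted with 5% aqueous pyridine to give a low-spin bis-pyridyl complex, read colorimetrically. Prior method used unmodified; result reported as BHIA₅₀ (50% inhibitory activity).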

Plasmodium falciparum = test: Antimalarial activity against chloroquine-sensitive Plasmodium falciparum NF54 by [3H]hypoxanthine incorporation assay; type: functional, organism-based
Outline: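 Chloroquine-sensitive NF54 P. falciparum parasites grown in vitro; growth measured by [³H]-hypoxanthine incorporation, essentially as in earlier work; IC50 in nM.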

Compound | log K (Ferriprotoporphyrin IX) | IA50 [1] [equiv] | IC50 (Plasmodium falciparum) [nM]
CCN(CC)CCNc1ccnc2cc(F)ccc12 | 4.6 | 9.7 | –
CCN(CC)CCNc1ccnc2cc(N)ccc12 | 4.35 | > 20 | –
Nc1ccnc2cc([N+](=O)[O-])ccc12 | 4.57 | 5.7 | –
NCCNc1ccnc2ccccc12 | 4.38 | 10.6 | 66
CNc1ccnc2cc(C#N)ccc12 | 4.42 | 4.5 | –
CNc1ccnc2cc(OC)ccc12 | 3.71 | 10.4 | –
Nc1ccnc2cc(C(F)(F)F)ccc12 | 4.41 | 5.6 | –
COc1ccc2c(N)ccnc2c1 | 4.24 | 15.6 | –
CNc1ccnc2cc(C)ccc12 | 4.01 | 11.1 | –
N#Cc1ccc2c(N)ccnc2c1 | 4.32 | 6.1 | –
CCN(CC)CCNc1ccnc2cc(C(F)(F)F)ccc12 | 4.67 | 8 | –
CCN(CC)CCNc1ccnc2cc(OC)ccc12 | 4.83 | > 20 | –
Nc1ccnc2cc(Cl)ccc12 | 5.01 | 5.8 | –
CCN(CC)CCNc1ccnc2cc(Cl)ccc12 | 5.81 | 2.2 | –
CCN(CC)CCNc1ccnc2cc(I)ccc12 | 5.02 | 2.8 | –
CCN(CC)CCNc1ccnc2cc([N+](=O)[O-])ccc12 | 4.65 | 3.1 | –
CNc1ccnc2cc(C(F)(F)F)ccc12 | 4.18 | 5 | –
Cc1ccc2c(N)ccnc2c1 | 4.17 | 10.8 | –

Compound | log K (Ferriprotoporphyrin IX) | IA50 [1] [equiv] | IC50 (Plasmodium falciparum) [nM]
CNc1ccnc2cc(N)ccc12 | 4.04 | > 20 | –
CNc1ccnc2cc(C(N)=O)ccc12 | 3.43 | 10.1 | –
NCCNc1ccnc2cc(Cl)ccc12 | 5.1 | 5.4 | 4.6
Nc1ccnc2ccccc12 | 3.83 | 10 | –
NCCNc1ccnc2cc([N+](=O)[O-])ccc12 | 4.48 | 5.3 | 747
CCN(CC)CCNc1ccnc2cc(C)ccc12 | 4.86 | 17 | –
CCN(CC)CCNc1ccnc2cc(Br)ccc12 | 4.99 | 4.4 | –
COc1ccc2c(NCCN)ccnc2c1 | 4.47 | 10.6 | –
CNc1ccnc2cc([N+](=O)[O-])ccc12 | 4.32 | 5.5 | –
NC(=O)c1ccc2c(N)ccnc2c1 | 3.76 | 10.3 | –
Cc1ccc2c(NCCN)ccnc2c1 | 4.35 | 10.3 | 37
CCN(CC)CCNc1ccnc2ccccc12 | 4.75 | > 20 | –
Nc1ccc2c(N)ccnc2c1 | 3.44 | > 20 | –
CNc1ccnc2ccccc12 | 3.92 | 14.9 | –
CNc1ccnc2cc(Cl)ccc12 | 4.62 | 5.7 | –
N#Cc1ccc2c(NCCN)ccnc2c1 | 4.47 | 6.3 | 20
NCCNc1ccnc2cc(C(F)(F)F)ccc12 | 4.7 | 5.4 | 8.6
